Measured values: ChEMBL document CHEMBL3425481, “Design, synthesis and anticancer activity of matrine-1H-1,2,3-triazole-chalcone conjugates” (Bioorg Med Chem Lett, 2015)

How the values were obtained:
A549 [1] = assay: Antitumor activity against human A549 cells xenografted in Balb/ca-nu mouse assessed as tumor growth inhibition at 2.5 mg/kg, iv dosed every 3 days for total of 7 dosing rounds measured on day 16 after treatment; format: functional; settings: read-out: TGI
How it was run: (§1)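 A549 xenograft in mice, dosed by tail vein injection every 3 days; vehicle saline plus 0.2% Tween 80. n = 8 per treatment group, 6 in the vehicle group. Mean ± SE.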

A549 [2] = assay: Antitumor activity against human A549 cells xenografted in Balb/ca-nu mouse assessed as tumor growth inhibition at 10 mg/kg, iv dosed every 3 days for total of 7 dosing rounds measured on day 12 after treatment; format: functional; settings: read-out: TGI; how it was run: as §1
A549 [3] = assay: Antitumor activity against human A549 cells xenografted in Balb/ca-nu mouse assessed as tumor growth inhibition at 2.5 mg/kg, iv dosed every 3 days for total of 7 dosing rounds measured on day 10 after treatment; format: functional; settings: read-out: TGI; how it was run: as §1
A549 [4] = assay: Antitumor activity against human A549 cells xenografted in Balb/ca-nu mouse assessed as tumor growth inhibition at 10 mg/kg, iv dosed every 3 days for total of 7 dosing rounds measured on day 14 after treatment; format: functional; settings: read-out: TGI; how it was run: as §1
A549 [5] = assay: Antitumor activity against human A549 cells xenografted in Balb/ca-nu mouse assessed as tumor growth inhibition at 2.5 to 10 mg/kg, iv dosed every 3 days for total of 7 dosing rounds measured after 20 days post dose; format: functional, organism-based; how it was run: as §1
A549 [6] = assay: Antitumor activity against human A549 cells xenografted in Balb/ca-nu mouse assessed as tumor growth inhibition at 2.5 mg/kg, iv dosed every 3 days for total of 7 dosing rounds measured on day 18 after treatment; format: functional; settings: read-out: TGI; how it was run: as §1
A549 [7] = assay: Induction of apoptosis in human A549 cells assessed as viable cells level at IC50 incubated for 24 hrs by Annexin V-FITC/propidium iodide double staining based flow cytometry (reference value: 99.7%); format: functional
A549 [8] = assay: Antitumor activity against human A549 cells xenografted in Balb/ca-nu mouse assessed as tumor growth inhibition at 2.5 mg/kg, iv dosed every 3 days for total of 7 dosing rounds measured on day 14 after treatment; format: functional; settings: read-out: TGI; how it was run: as §1
A549 [9] = assay: Induction of apoptosis in human A549 cells assessed as late apoptosis cells level at IC50 incubated for 24 hrs by Annexin V-FITC/propidium iodide double staining based flow cytometry (reference value: 0.127%); format: functional
A549 [10] = assay: Induction of apoptosis in human A549 cells assessed as necrosis cells level at 2 times antiproliferative IC50 incubated for 24 hrs by Annexin V-FITC/propidium iodide double staining based flow cytometry (reference value: 0.042%); format: functional
A549 [11] = assay: Induction of apoptosis in human A549 cells assessed as late apoptosis cells level at 0.5 times antiproliferative IC50 incubated for 24 hrs by Annexin V-FITC/propidium iodide double staining based flow cytometry (reference value: 0.127%); format: functional
A549 [12] = assay: Antitumor activity against human A549 cells xenografted in Balb/ca-nu mouse assessed as tumor growth inhibition at 10 mg/kg, iv dosed every 3 days for total of 7 dosing rounds measured on day 16 after treatment; format: functional; settings: read-out: TGI; how it was run: as §1
A549 [13] = assay: Induction of apoptosis in human A549 cells assessed as viable cells level at 0.5 times antiproliferative IC50 incubated for 24 hrs by Annexin V-FITC/propidium iodide double staining based flow cytometry (reference value: 99.7%); format: functional
A549 [14] = assay: Induction of apoptosis in human A549 cells assessed as early apoptosis cells level at 2 times antiproliferative IC50 incubated for 24 hrs by Annexin V-FITC/propidium iodide double staining based flow cytometry (reference value: 0.116%); format: functional
A549 [15] = assay: Induction of apoptosis in human A549 cells assessed as late apoptosis cells level at 2 times antiproliferative IC50 incubated for 24 hrs by Annexin V-FITC/propidium iodide double staining based flow cytometry (reference value: 0.127%); format: functional
A549 [16] = assay: Antitumor activity against human A549 cells xenografted in Balb/ca-nu mouse assessed as tumor growth inhibition at 5 mg/kg, iv dosed every 3 days for total of 7 dosing rounds measured on day 14 after treatment; format: functional; settings: read-out: TGI; how it was run: as §1
A549 [17] = assay: Antitumor activity against human A549 cells xenografted in Balb/ca-nu mouse assessed as tumor growth inhibition at 2.5 mg/kg, iv dosed every 3 days for total of 7 dosing rounds measured on day 12 after treatment; format: functional; settings: read-out: TGI; how it was run: as §1
A549 [18] = assay: Antitumor activity against human A549 cells xenografted in Balb/ca-nu mouse assessed as tumor growth inhibition at 5 mg/kg, iv dosed every 3 days for total of 7 dosing rounds measured on day 10 after treatment; format: functional; settings: read-out: TGI; how it was run: as §1
A549 [19] = assay: Induction of apoptosis in human A549 cells incubated for 24 hrs by Annexin V-FITC/propidium iodide double staining based flow cytometry; format: functional, cell-based
A549 [20] = assay: Antitumor activity against human A549 cells xenografted in Balb/ca-nu mouse assessed as tumor growth inhibition at 10 mg/kg, iv dosed every 3 days for total of 7 dosing rounds measured on day 18 after treatment; format: functional; settings: read-out: TGI; how it was run: as §1
A549 [21] = assay: Antitumor activity against human A549 cells xenografted in Balb/ca-nu mouse assessed as tumor growth inhibition at 5 mg/kg, iv dosed every 3 days for total of 7 dosing rounds measured on day 16 after treatment; format: functional; settings: read-out: TGI; how it was run: as §1
A549 [22] = assay: Induction of apoptosis in human A549 cells assessed as early apoptosis cells level at IC50 incubated for 24 hrs by Annexin V-FITC/propidium iodide double staining based flow cytometry (reference value: 0.116%); format: functional
A549 [23] = assay: Antitumor activity against human A549 cells xenografted in Balb/ca-nu mouse assessed as tumor growth inhibition at 5 mg/kg, iv dosed every 3 days for total of 7 dosing rounds measured on day 20 after treatment; format: functional; settings: read-out: TGI; how it was run: as §1
Mus musculus = assay: Toxicity in human A549 cells xenografted Balb/ca-nu mouse assessed as effect on body weight at 2.5 to 10 mg/kg, iv dosed every 3 days for total of 7 dosing rounds measured on day 10 to day 20 after treatment; format: organism-based; design: dose 2.5-10 mg/kg, route intravenous; settings: in vivo, 72 h; how it was run: as §1
A549 [24] = assay: Antiproliferative activity against human A549 cells assessed as inhibition of cell proliferation incubated for 48 hrs by CCK8 assay; format: functional, cell-based; settings: A549, 48 h
How it was run: (§2)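 Human A549 lung, Hela cervical, Bel-7402 hepatocellular and MCF-7 breast cancer cells, plus mouse embryo fibroblast NIH3T3, tested for anti-proliferative activity by CCK-8 assay. For the matrine combination tests, the chalcone and matrine were used at a 1:1 molar ratio; values given as IC50.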

MCF7 = assay: Antiproliferative activity against human MCF7 cells assessed as inhibition of cell proliferation incubated for 48 hrs by CCK8 assay; format: functional, cell-based; settings: MCF7, 48 h; how it was run: as §2
A549 [25] = assay: Antitumor activity against human A549 cells xenografted in Balb/ca-nu mouse assessed as tumor growth inhibition at 5 mg/kg, iv dosed every 3 days for total of 7 dosing rounds measured on day 18 after treatment; format: functional; settings: read-out: TGI; how it was run: as §1
A549 [26] = assay: Antitumor activity against human A549 cells xenografted in Balb/ca-nu mouse assessed as tumor growth inhibition at 10 mg/kg, iv dosed every 3 days for total of 7 dosing rounds measured on day 20 after treatment; format: functional; settings: read-out: TGI; how it was run: as §1
A549 [27] = assay: Potency index, ratio of IC50 for 5-fluorouracil to IC50 for compound against human A549 cells incubated for 48 hrs by CCK8 assay; format: functional
A549 [28] = assay: Antitumor activity against human A549 cells xenografted in Balb/ca-nu mouse assessed as tumor growth inhibition at 2.5 mg/kg, iv dosed every 3 days for total of 7 dosing rounds measured on day 20 after treatment; format: functional; settings: read-out: TGI; how it was run: as §1

IC50 (A549 [24]): 5.01 µM | IC50 (MCF7): 6.25 µM
Compound: O=C(/C=C/c1cccc(Cl)c1)c1ccc(OCc2cn([C@H]3CC(=O)N4C[C@@H]5CCCN6CCC[C@@H]([C@H]56)[C@H]4C3)nn2)cc1O
inhibition in vivo at 2.5 mg/kg (A549 [1]): 33.2% | inhibition in vivo at 10 mg/kg (A549 [2]): 70.9% | inhibition in vivo at 2.5 mg/kg (A549 [3]): 5.4% | inhibition in vivo at 10 mg/kg (A549 [4]): 78.8% | TGI (A549 [5]): Dose-dependent effect | inhibition in vivo at 2.5 mg/kg (A549 [6]): 38.8% | Activity (A549 [7]): 47.7% | inhibition in vivo at 2.5 mg/kg (A549 [8]): 23.3% | Activity (A549 [9]): 16.2% | Activity (A549 [10]): 2.57% | Activity (A549 [11]): 16.3% | inhibition in vivo at 10 mg/kg (A549 [12]): 83.7% | Activity (A549 [13]): 57.9% | Activity (A549 [14]): 34.2% | Activity (A549 [15]): 33.1% | inhibition in vivo at 5 mg/kg (A549 [16]): 45.9% | inhibition in vivo at 2.5 mg/kg (A549 [17]): 12.2% | inhibition in vivo at 5 mg/kg (A549 [18]): 29% | Activity (A549 [19]): Dose-dependent effect | inhibition in vivo at 10 mg/kg (A549 [20]): 86.9% | inhibition in vivo at 5 mg/kg (A549 [21]): 54.9% | Activity (A549 [22]): 31.1% | inhibition in vivo at 5 mg/kg (A549 [23]): 64.8% | Activity (Mus musculus): Non-toxic | inhibition in vivo at 5 mg/kg (A549 [25]): 60.5% | inhibition in vivo at 10 mg/kg (A549 [26]): 89.6% | Ratio IC50 (A549 [27]): 8 | inhibition in vivo at 2.5 mg/kg (A549 [28]): 43.9%
